From article PMC10756989 (Heliyon, 2023)

Assays:
[1] = Ferric; conditions: for Fe^3+ reducing power: at 500 μg/mL, Fig. 14; for FRAP IC50: ferric reducing power, 63–500 μg/mL, 700 nm
How it was run: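 Potassium ferricyanide reduction: test compound or Trolox (63–500 μg/mL) with 200 mM phosphate buffer and 1 % K3Fe(CN)6, 50 °C, 25 min. Then TCA (0.1 g/mL) is added, the mix is diluted with water, and 0.1 % FeCl3 is added before reading. Reducing capacity is estimated from a gallic acid standard curve.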

[2] = target: T1, pancreatic α-amylase (Homo sapiens, UniProt P04746); assay: α-amylase enzyme inhibitory activity; format: biochemical; conditions: for percentage α-amylase inhibition: at 63 μg/mL, Fig. 5
T1 sequence (P04746 16-511): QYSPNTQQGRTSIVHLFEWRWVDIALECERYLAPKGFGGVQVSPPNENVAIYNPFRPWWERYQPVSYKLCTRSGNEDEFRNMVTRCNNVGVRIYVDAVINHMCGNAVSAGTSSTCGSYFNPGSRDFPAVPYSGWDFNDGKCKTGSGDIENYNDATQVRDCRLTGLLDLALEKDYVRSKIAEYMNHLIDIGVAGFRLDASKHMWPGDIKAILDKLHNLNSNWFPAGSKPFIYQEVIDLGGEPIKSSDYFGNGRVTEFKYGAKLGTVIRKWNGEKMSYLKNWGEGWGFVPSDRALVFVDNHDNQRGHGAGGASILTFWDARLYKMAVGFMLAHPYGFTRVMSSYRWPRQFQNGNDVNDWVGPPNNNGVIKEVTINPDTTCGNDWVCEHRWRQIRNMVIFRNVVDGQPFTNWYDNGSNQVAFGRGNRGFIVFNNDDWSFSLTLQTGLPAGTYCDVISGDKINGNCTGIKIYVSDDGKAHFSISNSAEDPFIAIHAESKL

[3] = DPPH radical mopping capacity; conditions: DPPH 300 μM in methanol, 30 min, 516 nm
How it was run: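 Test compound or Trolox reference (63–500 μg/mL) mixed with DPPH in methanol and kept in the dark at ambient temperature. Absorbance is read against a control without sample or Trolox.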

[4] = Nitric oxide; conditions: for NO IC50: 10 mM sodium nitroprusside, pH 7.4 PBS, 25 °C, 546 nm; for NO scavenging activity: Fig. 12
How it was run: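 Test compound or Trolox reference at various concentrations, incubated 2 h with sodium nitroprusside in PBS. Griess reagent is added, with a further 5 min at 25 °C. Absorbance is read against a blank without test samples.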

[5] = target: yeast α-glucosidase (Saccharomyces cerevisiae, UniProt P53341); assay: α-glucosidase enzyme inhibitory activity; format: biochemical; conditions: for α-glucosidase percentage inhibition: at 250 μg/mL
Chain of yeast α-glucosidase (P53341 whole entry): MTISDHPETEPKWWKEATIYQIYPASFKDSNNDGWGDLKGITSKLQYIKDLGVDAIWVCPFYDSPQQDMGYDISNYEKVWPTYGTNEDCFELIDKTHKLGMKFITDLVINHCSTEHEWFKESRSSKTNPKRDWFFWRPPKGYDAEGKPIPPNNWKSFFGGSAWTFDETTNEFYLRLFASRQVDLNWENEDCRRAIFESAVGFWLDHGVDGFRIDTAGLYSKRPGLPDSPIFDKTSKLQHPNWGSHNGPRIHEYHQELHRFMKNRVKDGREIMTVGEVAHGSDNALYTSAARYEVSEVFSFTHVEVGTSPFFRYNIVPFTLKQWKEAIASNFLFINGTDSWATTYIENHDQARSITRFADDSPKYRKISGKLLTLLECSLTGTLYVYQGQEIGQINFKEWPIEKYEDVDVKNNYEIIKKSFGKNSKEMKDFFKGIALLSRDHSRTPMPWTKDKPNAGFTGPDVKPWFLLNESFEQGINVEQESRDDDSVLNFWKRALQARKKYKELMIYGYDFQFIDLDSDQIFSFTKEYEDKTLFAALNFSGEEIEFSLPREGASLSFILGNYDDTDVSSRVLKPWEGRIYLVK

FRAP IC50 [1] | IC50 [2] [µM] | percentage α-amylase inhibition [2] | DPPH IC50 [3] | NO IC50 [4] | IC50 [5] [µM] | α-glucosidase inhibitory activity ([5]; at 500 μg/mL, compared with L1 and acarbose, Fig. 6) | α-glucosidase inhibitory effect ([5]; at 63–125 μg/mL, among the synthesised samples, Fig. 6) | NO IC50 ([4]; listed as Acarbose (Standard)) | SMILES | Fe^3+ reducing power [1] | NO scavenging activity ([4]; at 500 μg/mL) | α-glucosidase percentage inhibition ([5]; Fig. 6) | NO scavenging activity ([4]; at 63–250 μg/mL, versus other compounds and Trolox)
>500 µg/mL | > 1930 | indistinguishable | 35,69 μg/mL | 119,68 μg/mL | 568 | significantly greater activity | – | – | Cc1cccc(C)c1/N=C/c1ccc2ccccc2c1 [Compound L2, (E)-N-(2,6-dimethylphenyl)-1-(naphthalen-2-yl)methanimine] | slightly better abilities | lower compared with the other test compounds and standard | did not exhibit statistically significant differences | –
292.51 µg/mL | – | – | 13.62 µg/mL | 109.59 µg/mL | – | – | – | – | Cc1c(C)c2c(c(C)c1O)CCC(C)(C(=O)O)O2 (stereo not shown) [Trolox, reference compound] | – | – | – | –
>500 µg/mL | > 1580 | – | 67,81 μg/mL | 91,21 μg/mL | 653 | – | – | – | CC(C)c1cccc(C(C)C)c1/N=C/c1ccc2ccccc2c1 [Compound L3, (E)-N-(2,6-diisopropylphenyl)-1-(naphthalen-2-yl)methanimine] | – | – | – | –
>500 µg/mL | 215 | indistinguishable | 25,44 μg/mL | 70,91 μg/mL | – | – | significantly higher inhibitory effect | – | Cc1cc(C)c(/N=C/c2ccc3ccccc3c2)c(C)c1 [Compound L1, (E)-N-mesityl-1-(naphthalen-2-yl)methanimine] | slightly better abilities | – | did not exhibit statistically significant differences | significantly higher
292,51 μg/mL | – | indistinguishable | 13,62 μg/mL | – | – | – | – | 109,59 μg/mL | C[C@H]1O[C@H](O[C@H]2[C@H](O)[C@@H](O)[C@@H](O[C@H]3[C@H](O)[C@@H](O)C(O)O[C@@H]3CO)O[C@@H]2CO)[C@H](O)[C@@H](O)[C@@H]1N[C@H]1C=C(CO)[C@@H](O)[C@H](O)[C@H]1O (stereo partly shown) [Acarbose, reference compound] | – | – | – | –
